ABCB1 block: blocks JC-1 efflux by human ABCB1 transporter. P08183. CCRF-Adr cells, flow cytometry. inhibition, % at 6.6 µM. actives 0.067% (n = 190,000). AID 1326; in the data active = inhibition above about 40%;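 note: 0% = vehicle and 100% = reference inhibitor; higher value means more JC-1 retained so stronger ABCB1 efflux block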
WT yeast gro inh: growth inhibition of WT yeast, mitochondrial fusion screen | actives 2.1% (n = 190,000) | mitochondrial fusion phenotypic screen, WT strain | inhibition, % at 10 µM; in the data active = inhibition above about 58%; tested in S. cerevisiae
RAM inhibit: yeast RAM network inhibition. S. cerevisiae dse1pr::URA3 reporter, 5-FOA growth OD615, 2 d; analog-sensitive cbk1-as2 kinase mutant strain. AID 868. inhibition, % at 50 µM. actives 1.8% (n = 190,000);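 active = inhibition above a set limit, 3 SD over mean compound inhibition, cut at about 8.4% in these data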;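 note: 0% = DMSO-only wells with no growth and 100% = 10 µM 1-NA-PP1 full growth; inhibition rescues growth on 5-FOA so higher OD means more RAM inhibition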
Lmaj promast: reduces viability of Leishmania major promastigotes; inhibition, % at 10 µM; resazurin fluorescence viability; actives 9% (n = 200,000); in the data active = inhibition above about 50%;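 note: promastigotes grown with compound for 44 hours at 28 °C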
ABCG2 inh: inhibitors of human ABCG2 transporter, ABCB1 counter-screen | Q9UNQ0 | IgMXP3 cells, JC-1 efflux, flow cytometry | inhibition, % at 6.6 µM | actives 0.1% (n = 190,000);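 active = inhibition above 80%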;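 note: 0% = DMSO and 100% = nicardipine control wells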
Target sequence (Q9UNQ0 whole entry, looked up): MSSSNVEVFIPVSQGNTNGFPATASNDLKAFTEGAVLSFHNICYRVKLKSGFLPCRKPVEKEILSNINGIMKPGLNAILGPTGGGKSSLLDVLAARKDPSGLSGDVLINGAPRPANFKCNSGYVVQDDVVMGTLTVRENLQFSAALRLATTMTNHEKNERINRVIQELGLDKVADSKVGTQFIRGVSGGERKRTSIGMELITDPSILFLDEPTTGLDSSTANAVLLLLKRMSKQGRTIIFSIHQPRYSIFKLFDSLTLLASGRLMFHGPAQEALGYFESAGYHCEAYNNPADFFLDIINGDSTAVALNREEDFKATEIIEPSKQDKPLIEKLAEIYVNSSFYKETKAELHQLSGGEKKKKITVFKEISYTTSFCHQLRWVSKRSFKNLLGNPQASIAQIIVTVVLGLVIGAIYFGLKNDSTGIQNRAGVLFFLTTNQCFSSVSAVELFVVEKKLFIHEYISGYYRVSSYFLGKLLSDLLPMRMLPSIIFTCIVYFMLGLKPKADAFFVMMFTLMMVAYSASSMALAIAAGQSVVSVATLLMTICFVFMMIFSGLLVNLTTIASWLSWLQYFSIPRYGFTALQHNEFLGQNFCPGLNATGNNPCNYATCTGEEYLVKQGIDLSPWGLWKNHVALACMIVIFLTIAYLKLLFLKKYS
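Test system: IgMXP3 (ABCG2) plus far-red-tagged CCRF-Adr (ABCB1) cells / Amount: 3 million cells/mL in well / Reagent: JC-1 transporter substrate / Timing: 10 min compound exposure, 25 °C / Signal: flow cytometry, 530 nm JC-1 signal / Read-out: percent efflux inhibition, scaled nicardipine 100% to DMSO 0% / Benchmarks: nicardipine as high control, DMSO as low control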
The depositor's hits bear a star; / = no result given. In the library only some 12% were active in any assay of this set; here they are far more common.

SMILES | ABCB1 block | WT yeast gro inh | RAM inhibit | Lmaj promast | ABCG2 inh
COc1ccccc1CNC(=O)CN(Cc1ccc(Cl)cc1)S(C)(=O)=O | 1 | 1 | 0 | 7 | 3
O=C(NCC1CCCO1)c1cc2ccccc2oc1=O (stereo not drawn) | 1 | -10 | 2 | -3 | 4
O=C1c2cccc(OCC(=O)N3CCCc4ccccc43)c2CCN1Cc1ccc(F)cc1 | 17 | 65* | 7 | 95* | 20
Cn1c(=O)n(C)c2cc(NC(=O)CSc3nnc(-c4ccccc4O)n3-c3ccccc3)ccc21 | 2 | -2 | 4 | 60* | 17
CC(C)(C)CC(C)(C)NCC(O)COc1ccc2c(c1)CCC2 (stereo not drawn) | / | / | / | 100* | /
CC1CC(C)CN(c2ncc3c(n2)CC(c2ccccc2)CC3=O)C1 (stereo not drawn) | -1 | 71* | 2 | 7 | 0
Cc1ccc(NC(=S)N(CCN2CCCCC2)Cc2ccco2)cc1 | 0 | 7 | 1 | 10 | -2
COc1ccccc1NC(=S)N1CC(C)OC(C)C1 (stereo not drawn) | -1 | 5 | 1 | -2 | 0
C=CCn1c(O)c(N=NC(=S)Nc2ccc(OC)cc2)c2ccccc21 | 0 | 4 | 4 | 87* | 0
CN(C)CCNc1oc(COc2ccc(-c3ccccc3)cc2)nc1C#N | 0 | 5 | 1 | 66* | 6
O=[N+]([O-])c1ccc(/C=N/Nc2nc(N3CCOCC3)nc(N3CCOCC3)n2)cc1 | 1 | -7 | 2 | -4 | 3
CCOC(=O)c1ccc(NC(=S)N(CCN2CCCCCC2)Cc2ccco2)cc1 | 1 | 26 | -1 | 95* | -2
CC(C)CC(C(=O)NC1CCCCC1)N(Cc1cccs1)C(=O)c1snc(C(N)=O)c1N (stereo not drawn) | 3 | 17 | 1 | 16 | 4
Cc1noc(C)c1S(=O)(=O)N1CCC(C(=O)NC2CCN(Cc3ccccc3)CC2)CC1 | -2 | -2 | 0 | 89* | -2
O=C(CSc1ncccc1-c1nc2ccccc2[nH]1)N1CCN(c2ccccc2F)CC1 | 3 | 6 | 5 | 12 | 1
CC1(C)CC(=O)C2=C(C1)N1C(=C(C#N)C2c2ccc(Cl)cc2)N=C(N)c2ccccc21 (stereo not drawn) | 0 | 4 | 7 | 66* | 1
N#Cc1nc(COc2ccc(-c3ccccc3)cc2)oc1NCCCN1CCOCC1 | 1 | 77* | 0 | 64* | 3
Cc1ccc(NC(=S)N(CCCN2CCOCC2)Cc2ccco2)cc1 | 0 | 9 | 0 | 4 | 1
Cc1cccc(CN2CCc3c(OCC(=O)N4CCCc5ccccc54)cccc3C2=O)c1 | 10 | 3 | -1 | 28 | 45
O=S(=O)(c1ccc(Cl)cc1)N1CCN(C(=S)Nc2ccc(F)c(Cl)c2)CC1 | 1 | 21 | 3 | 17 | 2
O=C(NC(Cc1ccc(F)cc1)C(=O)O)c1ccccc1 (stereo not drawn) | 1 | 0 | 0 | 70* | -3
C/C(=N\NC(=O)CN(c1ccccc1)S(=O)(=O)c1ccccc1[N+](=O)[O-])C(C)(C)C | / | -28 | 0 | 90* | 2
COc1ccc(NC(=O)CCC(=O)c2cccs2)cc1S(=O)(=O)Nc1ccccc1Cl | 0 | -16 | 10.0* | 0 | 0
Cc1occc1C(=O)NNC(=O)c1ccc(Br)o1 | 0 | -1 | 2 | -10 | 0
CCc1cccc(NC(=O)C2CCN(S(=O)(=O)c3c(C)noc3C)CC2)c1 | 0 | -6 | 6 | 64* | 9
SMILES | ABCB1 block | WT yeast gro inh | RAM inhibit | Lmaj promast | ABCG2 inh
COC(=O)CS(=O)(=O)c1ccc(C)cc1 | 0 | 3 | 0 | -4 | 1
CCc1cccc2c(/C=N/NC(=O)c3cccc(S(=O)(=O)Nc4ccccc4Cl)c3)c[nH]c12 | -1 | -9 | 0 | -3 | -3
O=C(O)C1CN(C(=O)c2cccc(Br)c2)C1 | 1 | -1 | 0 | 0 | 1
O=C(Nc1ccc(Cl)c(S(=O)(=O)Nc2ccccc2Cl)c1)c1cccs1 | -1 | 84* | 4 | 77* | -10
O=C(NC(=S)N1CCN(c2ccc(Cl)cc2[N+](=O)[O-])CC1)c1cccs1 | 1 | 72 | 1 | 75* | 16
CC1CCN(CC(O)COCCOc2ccc(Br)cc2)CC1 (stereo not drawn) | 1 | 6 | 1 | 82* | 4
CCOC(=O)C1CCCN(CCC(=O)Nc2ccc(F)c(F)c2)C1 (stereo not drawn) | 0 | 2 | -2 | 43 | -1
CCOC(=O)c1csc(NC(=O)c2ccc(C#N)cc2)n1 | 0 | 3 | 1 | 5 | 5
CC(C)Oc1cccc(C(=O)NC(=S)N2CCN(c3ccc(C(F)(F)F)cc3[N+](=O)[O-])CC2)c1 | 1 | 48 | 5 | 29 | 5
CCOC(=O)C1CCN(CCC(=O)Nc2ccccc2)CC1 | 0 | -16 | -1 | 79* | 0
O=C(CSc1nnc(-c2ccncc2)n1-c1ccccc1)Nc1ccc(C(=O)O)cc1 | 1 | -9 | 1 | -4 | 4
Cn1c(N)c(C(=O)COC(=O)CC(NC(=O)c2ccccc2Cl)c2ccccc2)c(=O)n(C)c1=O (stereo not drawn) | 1 | -2 | -1 | -1 | 8
O=C(NC(Cc1ccccc1)C(=O)O)c1ccccc1 (stereo not drawn) | -2 | 8 | 0 | 4 | -3
Cc1noc(C)c1S(=O)(=O)N1CCC(Cc2ccccc2)CC1 | 1 | 28 | 6 | 10 | 1
O=C(N/N=C/c1cc(Br)c(Br)s1)c1ccncc1 | 1 | -7 | 3 | 98* | 6
CCc1cccc(OCCn2ccnc2)c1 | 1 | -7 | 3 | 40 | 2
CCOC(=O)CC(NC(=O)CCc1c(C)nc2ncnn2c1C)c1ccc(OC(C)C)cc1 (stereo not drawn) | 1 | 3 | -1 | -2 | 1
CC1CC(C)CN(CCOc2ccc(Br)cc2)C1 (stereo not drawn) | 0 | 28 | 1 | 82* | -1
CCN1CCN(CCCNC(=O)c2csc3c2CCCCC3)CC1 | 1 | 11 | 6 | 99* | 7
O=C1CC(c2ccco2)Cc2nc(N3CCc4ccccc4C3)ncc21 (stereo not drawn) | 0 | 12 | 2 | 14 | 2
COC(=O)Cn1ccc(N(C)C)c(C#N)c1=O | 1 | 60* | 1 | -2 | 2
COc1ccc(-n2ccnc2SCC(=O)NCc2ccco2)c(OC)c1 | 2 | 14 | 0 | -4 | 5
C/C(=N\O)c1sc(-c2ccccc2)nc1C | 0 | 18 | 4 | 10 | 5
COC(=O)C1=C(C)N(CCc2ccccc2)C(=O)/C1=C\c1ccco1 | 0 | -5 | 11* | 23 | 5
C=CCn1c(O)c(N=NC(=S)Nc2cccc(OC)c2)c2ccccc21 | -7 | -1 | 6 | 98* | -19
COc1cc(C)c(C(C)C)cc1S(=O)(=O)NCCCn1ccnc1 | 0 | 9 | 1 | -1 | 1
CS(=O)(=O)c1nc2ccccc2n1Cc1ccccc1 | 1 | 94* | 1 | -3 | 12
CC1CC(C)CN(CC(O)COCCOc2ccc(Br)cc2)C1 (stereo not drawn) | 0 | 6 | 1 | 92* | 5

Screening results from PubChem.
